{"source": "ChEMBL document CHEMBL4043295", "about": "“Marbostat-100 Defines a New Class of Potent and Selective Antiinflammatory and Antirheumatic Histone Deacetylase 6 Inhibitors” (J Med Chem, 2018)", "key": {"[1]": {"target": "T1, Protein deacetylase HDAC6 (Homo sapiens) (UniProt Q9UBN7)", "T1 sequence (whole entry)": "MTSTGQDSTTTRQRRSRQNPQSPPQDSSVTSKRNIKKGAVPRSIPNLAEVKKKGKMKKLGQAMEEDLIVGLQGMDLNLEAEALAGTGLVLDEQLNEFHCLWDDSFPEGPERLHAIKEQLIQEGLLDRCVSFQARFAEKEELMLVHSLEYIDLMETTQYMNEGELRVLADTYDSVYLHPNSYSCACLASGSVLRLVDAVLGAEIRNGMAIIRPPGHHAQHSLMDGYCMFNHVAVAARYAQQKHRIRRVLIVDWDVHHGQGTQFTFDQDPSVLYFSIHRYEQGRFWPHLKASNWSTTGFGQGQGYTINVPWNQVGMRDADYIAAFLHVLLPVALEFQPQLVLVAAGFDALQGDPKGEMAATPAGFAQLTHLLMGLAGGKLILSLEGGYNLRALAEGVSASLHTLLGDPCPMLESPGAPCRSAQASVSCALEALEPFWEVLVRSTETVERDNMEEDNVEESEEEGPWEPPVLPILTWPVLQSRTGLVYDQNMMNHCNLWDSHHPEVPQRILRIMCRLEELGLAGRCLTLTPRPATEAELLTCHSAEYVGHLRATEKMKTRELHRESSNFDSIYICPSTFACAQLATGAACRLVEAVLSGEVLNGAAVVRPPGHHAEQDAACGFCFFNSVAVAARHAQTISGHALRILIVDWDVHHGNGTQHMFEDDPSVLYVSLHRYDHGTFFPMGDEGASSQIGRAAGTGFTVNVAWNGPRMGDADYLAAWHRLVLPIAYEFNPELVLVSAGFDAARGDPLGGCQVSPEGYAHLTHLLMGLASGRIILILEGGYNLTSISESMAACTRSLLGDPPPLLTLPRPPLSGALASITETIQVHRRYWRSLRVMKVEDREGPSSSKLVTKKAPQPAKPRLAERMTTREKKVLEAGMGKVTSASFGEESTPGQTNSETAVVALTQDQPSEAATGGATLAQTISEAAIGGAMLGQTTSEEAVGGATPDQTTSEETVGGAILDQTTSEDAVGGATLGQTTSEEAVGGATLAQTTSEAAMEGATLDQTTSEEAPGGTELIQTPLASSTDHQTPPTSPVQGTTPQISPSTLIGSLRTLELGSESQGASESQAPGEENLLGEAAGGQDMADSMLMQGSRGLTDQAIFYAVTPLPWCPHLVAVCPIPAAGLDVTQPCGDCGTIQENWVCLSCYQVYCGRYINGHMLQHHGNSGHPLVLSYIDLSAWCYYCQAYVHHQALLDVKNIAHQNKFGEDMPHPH", "settings": "50 nM"}, "[2]": {"target": "T2, Polyamine deacetylase HDAC10 (Homo sapiens, UniProt Q969S8)", "T2 sequence (Q969S8 whole entry)": "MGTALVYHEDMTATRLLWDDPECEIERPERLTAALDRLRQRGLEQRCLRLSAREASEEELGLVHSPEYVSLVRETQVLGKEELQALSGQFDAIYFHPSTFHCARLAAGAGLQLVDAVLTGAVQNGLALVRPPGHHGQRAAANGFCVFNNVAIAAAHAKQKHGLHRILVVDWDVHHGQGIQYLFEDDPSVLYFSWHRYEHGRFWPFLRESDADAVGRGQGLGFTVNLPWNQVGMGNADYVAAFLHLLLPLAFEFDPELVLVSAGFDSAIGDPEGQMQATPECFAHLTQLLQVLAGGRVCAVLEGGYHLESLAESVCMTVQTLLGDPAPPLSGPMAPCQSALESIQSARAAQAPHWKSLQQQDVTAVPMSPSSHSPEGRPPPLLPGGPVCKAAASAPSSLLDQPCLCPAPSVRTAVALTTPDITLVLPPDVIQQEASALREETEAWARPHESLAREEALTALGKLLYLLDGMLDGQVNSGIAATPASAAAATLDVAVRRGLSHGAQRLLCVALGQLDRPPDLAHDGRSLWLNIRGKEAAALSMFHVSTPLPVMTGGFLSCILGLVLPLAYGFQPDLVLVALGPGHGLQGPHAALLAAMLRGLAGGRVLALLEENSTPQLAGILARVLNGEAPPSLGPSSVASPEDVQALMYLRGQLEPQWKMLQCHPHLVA", "assay": "Inhibition of recombinant human HDAC10 expressed in baculovirus-infected insect cells using fluorogenic peptide RHKKAc as substrate by fluorimeter"}, "Mus musculus [3]": {"tested_on": "Mus musculus", "assay": "Antiarthritic activity in DBA/1J mouse collagen-induced arthritis model assessed as loss of body weight at 30 mg/kg, ip administered every morning for 1 week measured during compound dosing", "assay_type": "functional, organism-based"}, "Mus musculus [4]": {"tested_on": "Mus musculus", "assay": "Antiarthritic activity in DBA/1J mouse collagen-induced arthritis model assessed as decrease in bone erosion in joints at 30 mg/kg, ip administered every morning for 12 to 14 days", "assay_type": "functional, organism-based", "in_short": "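Collagen type II-induced arthritis in mice, treated at 30 mg/kg versus vehicle. Arthritic paws were assessed histologically for synovial inflammation, cellular invasion, cartilage degradation and bone erosion.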"}, "Histone deacetylase 4": {"target": "Histone deacetylase 4 (Homo sapiens, UniProt P56524)", "sequence (P56524 whole entry)": "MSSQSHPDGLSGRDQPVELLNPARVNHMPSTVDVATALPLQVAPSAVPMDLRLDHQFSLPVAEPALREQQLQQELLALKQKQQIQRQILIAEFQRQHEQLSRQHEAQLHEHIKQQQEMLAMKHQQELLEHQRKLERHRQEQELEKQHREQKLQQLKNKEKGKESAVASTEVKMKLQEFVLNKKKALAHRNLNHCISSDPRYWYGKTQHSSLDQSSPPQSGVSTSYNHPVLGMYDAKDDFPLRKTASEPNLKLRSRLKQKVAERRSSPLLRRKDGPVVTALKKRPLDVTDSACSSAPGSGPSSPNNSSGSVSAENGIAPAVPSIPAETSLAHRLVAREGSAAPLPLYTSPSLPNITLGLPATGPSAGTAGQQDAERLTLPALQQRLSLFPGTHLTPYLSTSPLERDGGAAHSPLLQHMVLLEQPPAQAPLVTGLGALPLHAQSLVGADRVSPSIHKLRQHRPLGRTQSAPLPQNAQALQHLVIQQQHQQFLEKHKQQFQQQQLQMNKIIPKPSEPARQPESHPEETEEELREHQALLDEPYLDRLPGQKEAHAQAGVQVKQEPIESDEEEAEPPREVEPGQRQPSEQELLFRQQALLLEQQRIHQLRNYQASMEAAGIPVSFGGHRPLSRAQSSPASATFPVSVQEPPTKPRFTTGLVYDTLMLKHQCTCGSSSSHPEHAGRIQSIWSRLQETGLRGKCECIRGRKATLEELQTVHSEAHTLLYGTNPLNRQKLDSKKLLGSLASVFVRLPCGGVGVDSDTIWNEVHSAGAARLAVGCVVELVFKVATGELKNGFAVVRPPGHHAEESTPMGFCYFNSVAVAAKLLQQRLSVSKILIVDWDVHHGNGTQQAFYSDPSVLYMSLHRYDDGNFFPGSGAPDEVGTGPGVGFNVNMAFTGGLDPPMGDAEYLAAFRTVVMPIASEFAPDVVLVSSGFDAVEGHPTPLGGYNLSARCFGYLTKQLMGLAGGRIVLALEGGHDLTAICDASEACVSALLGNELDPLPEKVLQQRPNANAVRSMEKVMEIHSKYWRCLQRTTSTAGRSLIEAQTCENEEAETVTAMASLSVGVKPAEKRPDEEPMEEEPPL", "assay": "Inhibition of recombinant human C-terminal GST-tagged HDAC4 expressed in baculovirus-infected insect cells using Boc-Lys(TFA)-AMC as substrate by fluorimeter"}, "Jurkat": {"tested_on": "Jurkat", "assay": "Cell cycle arrest in human Jurkat cells at 5 to 1000 nM after 24 hrs by propidium iodide staining-based flow cytometric method", "assay_type": "functional"}, "Mus musculus [5]": {"tested_on": "Mus musculus", "assay": "Antiarthritic activity in DBA/1J mouse collagen-induced arthritis model assessed as reduction in paw thickness at 30 mg/kg, ip administered every morning for 1 week measured during compound dosing", "assay_type": "functional, organism-based", "in_short": "(§1)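 Collagen type II-induced arthritis in mice, treated at 30 mg/kg versus vehicle. Clinical arthritis score and paw swelling were followed over time from the start of treatment until the end of the experiment.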"}, "Histone deacetylase 8": {"target": "T3, Histone deacetylase 8 (Homo sapiens, UniProt Q9BY41)", "T3 sequence (Q9BY41 whole entry)": "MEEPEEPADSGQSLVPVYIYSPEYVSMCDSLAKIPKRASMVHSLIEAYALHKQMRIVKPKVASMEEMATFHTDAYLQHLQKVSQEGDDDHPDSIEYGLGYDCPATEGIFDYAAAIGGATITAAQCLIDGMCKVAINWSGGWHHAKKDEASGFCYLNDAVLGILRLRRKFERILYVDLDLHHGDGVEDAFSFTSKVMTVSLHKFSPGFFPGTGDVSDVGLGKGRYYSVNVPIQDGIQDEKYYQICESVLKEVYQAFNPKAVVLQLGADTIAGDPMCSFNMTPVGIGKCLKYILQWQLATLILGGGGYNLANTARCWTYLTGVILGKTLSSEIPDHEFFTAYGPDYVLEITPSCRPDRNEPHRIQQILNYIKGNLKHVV", "assay": "Inhibition of recombinant human C-terminal His-tagged HDAC8 (1 to 377 residues) expressed in baculovirus-infected insect cells using RHK(Ac)K(Ac)AMC as substrate after 60 mins by fluorimeter"}, "Mus musculus [6]": {"tested_on": "Mus musculus", "assay": "Antiarthritic activity in DBA/1J mouse collagen-induced arthritis model assessed as decrease in clinical scores at 30 mg/kg, ip administered every morning for 12 to 14 days measured during compound dosing relative to vehicle-treated control", "assay_type": "functional", "parameters": "scale not given: the % may be the effect or the level left", "in_short": "as §1"}}, "note": "Calls of active or inactive are those of the source. No cut-off for these calls is given here.", "data": [{"compound": "CN1C(=O)C2CN(Cc3c2c2ccccc2n3Cc2ccc(C(=O)NO)cc2)C1=O", "note": "(centres undefined)", "values": [{"measurement": "inhibition", "setting": "[1]", "value": "Active"}, {"measurement": "Ki", "setting": "[2]", "value": 0.452, "unit": "µM"}, {"measurement": "Activity", "setting": "Mus musculus [3]", "value": "Active"}, {"measurement": "Activity", "setting": "Mus musculus [4]", "value": "Active"}, {"measurement": "Ki", "setting": "Histone deacetylase 4", "value": 1.82, "unit": "µM"}, {"measurement": "Activity", "setting": "Jurkat", "value": "inactive"}, {"measurement": "Activity", "setting": "Mus musculus [5]", "value": "Active"}, {"measurement": "Ki", "setting": "Histone deacetylase 8", "value": 0.173, "unit": "µM"}, {"measurement": "Activity", "setting": "Mus musculus [6]", "value": 25, "unit": "%"}]}]}
